Reference: article PMC8809242 (Acta Pharmacologica Sinica, 2022)

Assays:
GR = GR nuclear translocation, confocal microscopy in A549 cells; type: cell-based, human; details: 10 μM, 2 h
[1] = tested on: NF-κB-dependent transcription (GR transrepression); type: cell-based; details: Homo sapiens, HeLa, read-out: IC50, NF-κB Luc transrepression
How it was run: (§1)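 HeLa cells grown 24 h in 5% CSS DMEM, then lipofected for 24 h with 71 ng GRα, 5 ng Renilla, and 24 ng reporter (NF-κB-Luc or 5×AP-1-Luc). Cells were stimulated with TNF-α 5 ng/mL (NF-κB) or PMA 1 ng/mL (AP-1) plus test compound. Lysates were read by dual firefly/Renilla luciferase.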

[2] = tested on: AP-1-dependent transcription (GR transrepression); type: cell-based; details: Homo sapiens, HeLa, read-out: IC50, AP-1 Luc transrepression
How it was run: as §1

RAW264.7 cells [3] = type: cell-based, mouse; details: 10 μM with 20 ng/mL LPS overnight
RAW264.7 cells [4] = test: Real-time quantitative PCR in LPS-stimulated RAW264.7 cells; type: cell-based, mouse; details: RAW264.7, 20 ng/mL LPS, 10 μM, 18 h
How it was run: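 Mouse RAW264.7 macrophages (1 × 10^6 per well) were cultured 24 h in 3% CSS DMEM. They were then co-treated with 20 ng/mL LPS and 10 μM test compound for 18 h. Total RNA was reverse-transcribed and target transcripts were measured by SYBR Green qPCR, with GAPDH normalisation and 2^−ΔΔCt relative quantitation.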

AR = type: cell-based, human; details: various concentrations, 72 h; 10 nM DHT = 100%
PR = PR selectivity, ARR3tk-luciferase reporter in PC3 cells transfected with hPR; type: cell-based, human; details: various concentrations, 16 h; 10 nM progesterone = 100%
How it was run: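 PR counter-screen in PC3 cells: 1 × 10^4 cells/well in 3% CSS DMEM for 24 h. Lipofection for 24 h with 50 ng hPR, 50 ng ARR3tk-luciferase, and 5 ng Renilla per well. Then 16 h exposure to 10 nM progesterone or test compound, and luciferase measurement.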

MR = MR selectivity, MMTV luciferase reporter in 293T cells transfected with pCMV-hMR; type: cell-based, human; details: various concentrations, 16 h; 10 nM aldosterone = 100%
How it was run: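 Human MR counter-screen. 293T cells were seeded at 1 × 10^4 cells/well in 3% CSS DMEM for 24 h. They were then lipofected for 24 h with 71 ng pCMV-hMR, 24 ng pGL4.36 MMTV-luc2P, and 5 ng Renilla. Next they were treated for 16 h with 10 nM aldosterone or test compound. Firefly luciferase read-out.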

Question: `CC(C)[C@H](NC(=O)C(C)(F)F)[C@H](Oc1ccc2c(cnn2-c2ccc(=O)n(C)c2)c1)c1ccccc1` [Azd9567] was tested. Which GR nuclear translocation (GR) did it give?
Answer: Its GR nuclear translocation is “promoted the translocation of GR from the cytoplasm to the nucleus”.

Question: For `C[C@@H]1C[C@H]2[C@@H]3CCC4=CC(=O)C=C[C@]4(C)[C@@]3(F)[C@@H](O)C[C@]2(C)[C@@]1(O)C(=O)CO` [Dex, dexamethasone], which IC50 [1] is on record?
Answer: Its IC50 is 14 ± 2.19 nM.

Question: What about the IC50 [2] of the same compound?
Answer: The IC50 was 48.8 ± 7.1 nM.

Question: What about the GR nuclear translocation (GR) of the same compound?
Answer: The GR nuclear translocation was “promoted the translocation of GR from the cytoplasm to the nucleus”.

Question: And the “number of repressed genes (RNA-seq)” value (RAW264.7 cells [3])?
Answer: Its value is 117.

Question: What about the “SOCS3 mRNA regulation (Q-PCR)” value (RAW264.7 cells [4]) of the same compound?
Answer: Its value is “downregulated only by HT-15 but not Dex”.

Question: What about the “off-target activation effect on AR” value (AR) of the same compound?
Answer: Its value is “strong activation effects”.

Question: What about the “off-target activation effect on PR” value (PR) of the same compound?
Answer: Its value is “strong activation effects”.

Question: What about the “off-target activation effect on MR” value (MR) of the same compound?
Answer: The value was “strong activation effects”.
